# Screening results: PubChem, several laboratories
# Compounds with a hit are over-represented: about 2.9% of the library has one in this group of screens.
# SENP6 inh: inhibitors of human SENP6 protease; Q9GZR1; Recombinant SENP6 catalytic domain, aminoluciferin luminescence; inhibition, % at 10 µM; 330,000 compounds, 1.8% hits;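 active means inhibition above about 50% at the single tested dose, limit read from the data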
# SENP7 block: inhibitors of human SENP7 protease | recombinant SENP7, Z-RLRGG-aminoluciferin luminescence, 40 min | inhibition, % at 5 µM | 330,000 compounds, 1.5% hits | Q9BQF6;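 active means inhibition above about 50% at the single test dose, limit read from the data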
# Target sequence (Q9BQF6 706-1050 limits assumed): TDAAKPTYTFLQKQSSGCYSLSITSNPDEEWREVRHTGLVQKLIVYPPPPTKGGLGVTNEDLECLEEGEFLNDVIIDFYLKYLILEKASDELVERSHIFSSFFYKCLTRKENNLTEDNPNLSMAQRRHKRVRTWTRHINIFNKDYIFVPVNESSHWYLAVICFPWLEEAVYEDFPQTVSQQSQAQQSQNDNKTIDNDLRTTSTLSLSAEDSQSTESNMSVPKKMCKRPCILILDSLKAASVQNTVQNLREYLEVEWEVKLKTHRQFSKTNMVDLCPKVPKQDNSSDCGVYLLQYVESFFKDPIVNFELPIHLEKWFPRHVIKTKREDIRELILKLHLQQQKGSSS
# SENP1 FRET inh: SENP1 (human) catalytic domain inhibition. Q9P0U3. recombinant SENP1 catalytic domain, CyPet-SUMO1-YPet FRET cleavage. inhibition, % at 10 µM. 360,000 compounds, 0.21% hits;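 active means inhibition at least 30% at 10 µM, raw YFP signal under a set limit, fluorescence ratio 0.5 to 1.5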
# Target sequence (Q9P0U3 419-644 limits assumed): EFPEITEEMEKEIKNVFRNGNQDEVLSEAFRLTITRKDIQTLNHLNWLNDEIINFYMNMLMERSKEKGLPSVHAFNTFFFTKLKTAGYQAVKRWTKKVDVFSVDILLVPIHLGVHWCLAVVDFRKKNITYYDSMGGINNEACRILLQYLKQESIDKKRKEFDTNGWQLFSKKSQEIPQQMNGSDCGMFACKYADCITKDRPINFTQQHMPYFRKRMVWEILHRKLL
#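 system = hSENP1 catalytic domain, recombinant | reagent = SFCypet-SUMO1-SFYpet substrate at 25 nM | doses = one dose per compound, 10 µM, 0.5% DMSO | incubation = enzyme reaction for 50 min at room temperature, dark | measured by = FRET, CFP and YFP emission | controls = no-enzyme low, enzyme-DMSO high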
# SENP8 block-1: SENP8 (human) protease inhibition; recombinant SENP8, Nedd8 substrate fluorescence; AID 602440; 360,000 compounds, 0.64% hits; inhibition, % at 20 µM; in the data active means inhibition mostly above about 40%, no sharp cut-off; inactive means mostly below about 27%
# HSP90 refold inh: HSP90 refolding inhibition in rabbit reticulocyte lysate; AID 1789; luciferase refolding luminescence, 3 h; 290,000 compounds, 0.91% hits; inhibition, % at 5.6 µM;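 active means inhibition above the screen-wide mean plus 3 SD, computed separately per campaign, cut at about 16% in these data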;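 further: inhibitors lower the luminescence because luciferase stays unfolded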
# SENP8 block-2: blocks the human protease SENP8. AID 2540. purified SENP8, Z-RLRGG-aminoluciferin cleavage, luminescence. 330,000 compounds, 1.2% hits. inhibition, % at 10 µM. Q96LD8; in the data active means inhibition above about 50%
# SENP8 confirm: human SENP8 inhibition, confirmed | Recombinant SENP8, Z-RLRGG-aminoluciferin luminescence, 60 min | shares compounds with SENP7 block | inhibition, % at 12.5 µM | 6,200 compounds, 40% hits | AID 488912;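 active means mean inhibition across replicates above about 50%, limit read from the data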
# SENP6 confirm: confirmation of human SENP6 protease inhibitors; recombinant SENP6, Z-RLRGG-aminoluciferin luminescence; AID 488915; shares compounds with SENP7 block; inhibition, % at 12.5 µM; 6,200 compounds, 58% hits
# SENP7 confirm: confirmation of human SENP7 protease inhibitors. shares compounds with SENP7 block. recombinant SENP7, Z-RLRGG-aminoluciferin luminescence, 40 min. inhibition, % at 12.5 µM. 6,200 compounds, 69% hits
# Casp3 SENP sel: caspase-3 inhibition (SENP selectivity assay). shares compounds with SENP7 block. purified caspase-3, Z-DEVD-aminoluciferin luminescence, 60 min. inhibition, % at 12.5 µM. 6,200 compounds, 60% hits. AID 488918;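 active means mean inhibition above about 50%, limit read from the data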
# Luc interf: counter-screen for SENP inhibitors: luminescence interference; shares compounds with SENP7 block; Pre-incubated SENP8/Z-RLRGG-aminoluciferin, luciferase luminescence interference; inhibition, % at 12.5 µM; 6,200 compounds, 39% hits; AID 488919;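 active means mean inhibition above about 50% when retested at one dose, limit read from the data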
# A number is an active result; . = inactive; / = no result shown.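 How the source made its calls, unless noted: active means mean inhibition above about 50% in the one-dose retest (limit read from the data); inactive means the rest.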
SMILES,SENP6 inh,SENP7 block,SENP1 FRET inh,SENP8 block-1,HSP90 refold inh,SENP8 block-2,SENP8 confirm,SENP6 confirm,SENP7 confirm,Casp3 SENP sel,Luc interf
O=C1c2ccccc2C(=O)N1CCSc1ccccc1,60,.,.,.,.,.,.,.,72,.,.
CCN(C(=O)COC(=O)c1cccnc1Nc1ccccc1F)C1CCS(=O)(=O)C1 (stereo not drawn),91,96,.,.,.,83,91,91,99,94,90
Nc1c(Cl)cc2c(c1Oc1ccccc1)C(=O)c1ccccc1C2=O,58,.,70,.,.,.,.,.,.,.,.
N#Cc1ccccc1COC(=O)c1ccc2c(c1)OCCO2,61,.,.,.,/,.,59,52,78,.,.
CCCCNc1c(-c2cccc(SC3CCCCC3)c2)nc2ccc(Cl)cn12,.,.,.,.,/,.,/,/,/,/,/
CCC(=O)Nc1cccc(-c2cn3cccc(C)c3n2)c1,.,.,.,.,.,.,/,/,/,/,/
CNc1nnc(-c2ccncc2)s1,.,.,.,.,.,.,/,/,/,/,/
CCOC(=O)c1ccc(NC(=O)NCc2ccccn2)cc1,.,.,.,.,.,.,/,/,/,/,/
N/C(=N\OC(=O)c1ccc(Cl)cc1Cl)c1ccc(Cl)cc1,62,54,.,.,.,.,.,.,69,.,.
COc1ccccc1C1(O)C(=O)Nc2ccc(C)cc21 (stereo not drawn),.,.,.,.,.,.,/,/,/,/,/
N#C/C(=C\c1ccc(OCc2ccc(Cl)cc2)cc1)C(=O)Nc1cccc(C(=O)O)c1,.,.,.,.,.,.,/,/,/,/,/
CCn1c(/C=C/c2ccccc2)nc2ccccc21,97,92,.,.,.,85,94,94,101,94,95
N#Cc1c(NC(=O)c2ccc([N+](=O)[O-])o2)sc2c1CCC2,80.0,.,.,.,.,.,58.5,79.4,79.3,75.7,.
O=C(O)c1cccc(NC2=C(Cl)C(=O)c3ccccc3C2=O)c1,/,/,.,.,.,/,/,/,/,/,/
CCOC(=O)c1c(S(=O)(=O)NCC(=O)Nc2ccccc2)c(C)n(C)c1C,.,73,.,.,.,.,.,.,.,.,.
CCC(C)NS(=O)(=O)c1ccc(NC(=O)c2cccs2)cc1 (stereo not drawn),.,.,.,.,.,.,/,/,/,/,/
COc1ccc(CCCc2nc3ccccc3[nH]2)cc1,.,.,.,.,.,.,/,/,/,/,/
O=C(N/N=C/c1ccc([N+](=O)[O-])cc1)c1[nH]ncc1Br,86,85,.,.,.,72,.,.,.,88,.
CSc1cccc(NC(=O)/C=C/c2ccccc2)c1,51,.,.,.,.,.,57,54,81,.,65
CC1(C(=O)NS(=O)(=O)C2CC2)CCCN(C(=O)c2cccs2)C1 (stereo not drawn),/,/,.,.,/,/,/,/,/,/,/
COc1ccc(NC(=O)N(C)C[C@H]2OCc3cn(nn3)CCCC(=O)N([C@@H](C)CO)C[C@@H]2C)cc1,/,/,.,.,/,/,/,/,/,/,/
Cc1ccc(-n2[nH]c(C)c(C=Nc3ccc4[nH]c(=O)[nH]c4c3)c2=O)cc1,.,.,.,.,.,.,/,/,/,/,/
O=C(Nc1nnc(SCc2ccccc2)s1)c1cccc([N+](=O)[O-])c1,84,.,.,.,.,71,68,66,83,53,.
COc1ccc(C(C)(NC(C)=O)c2nc(-c3cccc4cccnc34)cs2)cc1 (stereo not drawn),/,/,.,.,/,/,/,/,/,/,/
Oc1[nH]c2ccccc2c1N=Nc1nc2ccccc2s1,72,89,41,.,.,55,.,.,51,.,.
SMILES,SENP6 inh,SENP7 block,SENP1 FRET inh,SENP8 block-1,HSP90 refold inh,SENP8 block-2,SENP8 confirm,SENP6 confirm,SENP7 confirm,Casp3 SENP sel,Luc interf
Cc1ccnc(Nc2nc(-c3ccccc3)cs2)c1,90,85,.,.,.,81,.,64,85,.,.
Cc1cccc(-c2nc(S(=O)(=O)c3ccc(F)cc3)c(NCCCN3CCOCC3)o2)c1,.,.,.,.,.,.,/,/,/,/,/
CC1=NN(c2ccc(C(=O)O)cc2)C(=O)/C1=C/c1ccc(-c2ccccc2F)o1,.,.,.,.,.,.,/,/,/,/,/
COc1ccc(CCNC(=O)CCc2cn(C)c3ccccc23)c(OC)c1OC,.,.,.,.,.,.,/,/,/,/,/
O=C(Nc1ccc(N2CCCCC2)cc1)c1ccc(F)cc1,78.9,83.2,.,.,.,67.9,.,.,.,.,.
O=C(O)c1ccc(-c2noc(-c3ccccc3F)n2)cc1,99,99,.,.,/,96,100,101,104,100,95
O=C(COc1ccc(F)cc1Br)Nc1ccccc1N1CCOCC1,.,.,.,.,/,.,/,/,/,/,/
O=C1C(Nc2cccc(O)c2)=C(N2CCCCC2)C(=O)c2ccccc21,81,.,.,76,.,63,57,77,.,94,.
CC(=O)c1sc(NC(=O)c2cccc(C)c2)nc1C,67,63,.,.,.,.,.,61,88,78,.
O=C1NC(=O)/C(=C\c2ccc(OCc3ccccc3)cc2)S1,64,.,.,.,.,.,.,.,.,.,.
O=C1C(Nc2ccccc2)=C(N2CCCCC2)C(=O)c2ccccc21,86,61,.,83,.,59,63,79,58,95,.
Cc1ccccc1NC(=O)CSc1nnc(C2CC2)n1CC1CCCO1 (stereo not drawn),.,.,.,.,.,.,/,/,/,/,/
CC(=O)Nc1nc2ccccc2[nH]1,.,.,.,.,.,.,/,/,/,/,/
O=[N+]([O-])c1ccc(-c2cn(-c3ccc(Cl)cc3)cn2)cc1,/,/,.,.,/,/,/,/,/,/,/
Cc1ccc(S(=O)(=O)N2CCC(C(=O)Nc3ncccc3O)CC2)cc1,.,.,.,.,/,.,/,/,/,/,/
O=C(NCc1ccc(Br)cc1)OC1CC2CC1[C@H]1CCCCN1C2=O (stereo partly drawn),/,/,.,.,/,/,/,/,/,/,/
COCC(=O)Nc1cc(C(=O)NCCc2ccccc2)ccc1Cl,.,.,.,.,.,.,/,/,/,/,/
CCOc1ccccc1C(=O)NCC(=O)Nc1ccc(-c2ccccc2)cc1,.,.,.,.,.,.,/,/,/,/,/
O=c1oc(/C=C/c2ccccc2)nc2sc3c(c12)CCC3,65,.,.,.,.,.,.,.,.,.,.
Cc1cccc2cc(/C=N/NC(=O)c3ccncc3)c(Cl)nc12,.,.,.,.,.,.,/,/,/,/,/
